# Results pooled from the literature.
# Organism: Candida albicans
# Read-out: microbial growth
Compound,technique,strain,time,setting,MIC
C=C1C(=O)O[C@@H](CCCCCCCCCCCCC)[C@@H]1C(=O)O,,SC5314,,,64 µg/mL
O=C1NN=C(N=Cc2ccc(O)cc2O)C1=NNn1c(-c2ccccc2)nc2ccccc2c1=O,broth dilution,,,,53.5 µM
C[C@@H]1[C@H](O)[C@@H](C)/C=C/C=C/C=C/C=C/C=C/C=C/C=C/[C@H](O[C@@H]2O[C@H](C)[C@@H](O)[C@H](N)[C@@H]2O)C[C@@H]2O[C@](O)(C[C@@H](O)C[C@@H](O)[C@H](O)CC[C@@H](O)C[C@@H](O)CC(=O)O[C@H]1C)C[C@H](O)[C@H]2C(=O)O,,ATCC90028,,,0.63 µg/mL
N=C(N)N1CC=C(c2coc(C(=O)Nc3ccc(C4=CCN(C(=N)N)CC4)c(F)c3)c2)CC1,broth dilution,,48 h,clinical isolate,0.78 µg/mL
C[C@@H]1[C@H](O)[C@@H](C)/C=C/C=C/C=C/C=C/C=C/C=C/C=C/[C@H](O[C@@H]2O[C@H](C)[C@@H](O)[C@H](N)[C@@H]2O)C[C@@H]2O[C@](O)(C[C@@H](O)C[C@@H](O)[C@H](O)CC[C@@H](O)C[C@@H](O)CC(=O)O[C@H]1C)C[C@H](O)[C@H]2C(=O)O,broth dilution,,,,0.25 µg/mL
O=C1NN=C(N=Cc2ccccc2O)C1=NNn1c(-c2ccccc2)nc2ccccc2c1=O,broth dilution,,,,111 µM
O=C(CCCCCCCC[P+](c1ccccc1)(c1ccccc1)c1ccccc1)Nc1ccc(O)c(O)c1.[Br-],broth dilution,ATCC90028,24 h,,> 32 µg/mL
CC1=NN(CNc2ccc(C(=O)O)cc2)C(=O)C1=NNn1c(-c2ccccc2)nc2ccccc2c1=O,broth dilution,,,,50.5 µM
O=C(CCCCCCCC[P+](c1ccccc1)(c1ccccc1)c1ccccc1)Nc1cc(O)c(O)c(O)c1.[Br-],broth dilution,ATCC90028,24 h,,> 32 µg/mL
CC1=NN(CNC(=O)c2ccccc2)C(=O)C1=NNn1c(-c2ccccc2)nc2ccccc2c1=O,broth dilution,,,,104 µM
O=C(CCCCCCCCCC[P+](c1ccccc1)(c1ccccc1)c1ccccc1)Nc1cc(O)c(O)c(O)c1.[Br-],broth dilution,ATCC90028,24 h,,8 µg/mL
CCOC(=O)CON,,SC5314,,,32 µg/mL
O=C(CCCCCC[P+](c1ccccc1)(c1ccccc1)c1ccccc1)Nc1ccc(O)c(O)c1.[Br-],broth dilution,ATCC90028,24 h,,32 µg/mL
CC[C@@H]([C@H](C)O)n1ncn(-c2ccc(N3CCN(c4ccc(OC[C@@H]5CO[C@@](Cn6cncn6)(c6ccc(F)cc6F)C5)cc4)CC3)cc2)c1=O,,ATCC10231,72 h,,< 0.3 µM
CCc1nc(N)nc(N)c1C#CCc1cc(OC)ccc1OC,resazurin,,,,250 µM
OC(Cn1cncn1)(Cn1cncn1)c1ccc(F)cc1F,broth dilution,ATCC90028,24 h,,0.125 µg/mL
